Our source for the Activity, EC50 and Remaining PrP-Sc level values is ChEMBL document CHEMBL1156119 (J Med Chem, 2009).

The source made the active and inactive calls. The calls are words filed in the database; no cut-off is given here.

Data set [1] has as its system SMB. Briefly: Antiprion activity against Scrapie prion protein-mediated scrapie in mouse SMB cells assessed as remaining PrP-Sc level at 1 uM after 5 days by Bradford assay relative to control. The class given is cell-based. The gist of the method: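 Compound DMSO stocks were diluted via HBSS into medium and applied for 5 days. Lysates of ~30-40 μg protein/well were dot-blotted, digested with proteinase K at 75 μg mL⁻¹ (1 h, 37 °C) and denatured in 1.8 M guanidine thiocyanate. Read-out was %PrP^Sc versus DMSO-only control, in triplicate.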

A short description of data set [2]: Antiprion activity against Scrapie prion protein-mediated scrapie in mouse SMB cells assessed as remaining PrP-Sc level after 5 days by Bradford assay. The class given is cell-based. The conditions noted are these: 120 h. The gist of the method: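 Same SMB dot-blot protocol with 5-day exposure. Compounds were rescreened over a range of concentrations to fit an EC₅₀ from dose-response curves. Each determination was run in triplicate, in at least two independent experiments. PrP^Sc was measured relative to an untreated DMSO-only control.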

Data set [3] has as its target Major prion protein (Mus musculus) (UniProt P04925). Briefly: Binding affinity to mouse PrP up to 40 uM by surface plasmon resonance assay.
In data set [4] the target is Major prion protein (Homo sapiens) (UniProt P04156). Briefly: Binding affinity to human PrP up to 40 uM by surface plasmon resonance assay.
In data set [5] the test system is SMB. Briefly: Antiprion activity against Scrapie prion protein-mediated scrapie in mouse SMB cells assessed as remaining PrP-Sc level at 10 uM after 5 days by Bradford assay relative to control. The class given is cell-based. Put shortly: (§1)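 SMB scrapie-infected mouse cells, non-neuronal, in medium 199 with 10% newborn calf and 5% fetal calf serum, seeded at 3 × 10⁴ cells/well and attached for 24 h. Compound DMSO stocks were diluted via HBSS into medium and applied for 5 days. Lysates of ~30-40 μg protein/well were dot-blotted, digested with proteinase K at 75 μg mL⁻¹ (1 h, 37 °C) and denatured in 1.8 M guanidine thiocyanate. Read-out was %PrP^Sc versus DMSO-only control, in triplicate.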

The subject of data set [6] is SMB. Briefly: Antiprion activity against Scrapie prion protein-mediated scrapie in mouse SMB cells assessed as remaining PrP-Sc level at 20 uM after 5 days by Bradford assay relative to control. The class given is cell-based. The gist of the method:
as §1

Data set [7] is described as follows: Cytotoxicity against mouse SMB cells at 20 uM after 5 days by MTT assay. Conditions: 120 h. The class given is cell-based. Put shortly: (§2)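 SMB cells were seeded at 3 × 10⁴ cells/well and attached for 24 h. Compound was added from DMSO stock diluted through HBSS into the medium, and cells were exposed for 5 days. Viability was read by MTT assay following the standard reagent protocol.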

Data set [8] has as its system SMB. Briefly: Antiprion activity against Scrapie prion protein-mediated scrapie in mouse SMB cells by dot blot analysis. The class given is cell-based. Put shortly:
as §1

A short description of data set [9]: Antiprion activity against Scrapie prion protein-mediated scrapie in mouse ScNB cells assessed as PrP-res accumulation after 4 days by immunoblotting. In kind it is cell-based. The conditions noted are these: 96 h.
Data set [10] can be described thus: Cytotoxicity against mouse SMB cells at 10 uM after 5 days by MTT assay. In kind it is cell-based. The conditions noted are these: 120 h. Put shortly:
as §2

The test system of data set [11] is SMB. Briefly: Antiprion activity against Scrapie prion protein-mediated scrapie in mouse SMB cells assessed as remaining PrP-Sc level at 24 uM after 5 days by Bradford assay relative to control. In kind it is cell-based.
Data set [12] is described as follows: Antiprion activity against Scrapie prion protein-mediated scrapie in RML mouse ScN2a cells assessed as reduction of PrP-Sc level after 6 days by immunoblotting. The class given is cell-based. Conditions: 144 h.

Major prion protein (Mus musculus), sequence (P04925 whole entry): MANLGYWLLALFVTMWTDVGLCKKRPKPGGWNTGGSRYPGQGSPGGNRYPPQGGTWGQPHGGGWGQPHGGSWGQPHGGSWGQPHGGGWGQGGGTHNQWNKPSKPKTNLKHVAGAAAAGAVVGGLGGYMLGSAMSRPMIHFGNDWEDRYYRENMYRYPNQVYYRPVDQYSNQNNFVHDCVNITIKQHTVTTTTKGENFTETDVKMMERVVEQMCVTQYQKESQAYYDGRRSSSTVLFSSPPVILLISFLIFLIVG

On to `O=C(Nc1ccc(O)cc1)C(=O)c1c[nH]c2ccccc12`, for which the Activity in data set [1] turned out to be 17.8%. Besides, the EC50 in [2] came to 240 nM. Further, the result in data set [3] and in data set [4] was inactive.
For the molecule `COc1cccc(NC(=O)C(=O)c2c[nH]c3ccccc23)c1`, the Remaining PrP-Sc level in data set [5] stood at 17.5%. Moreover, the EC50 in data set [2] turned out to be 230 nM. Besides, the outcome in [3] and in data set [4] was inactive.
As for `Cc1[nH]c2ccccc2c1C(=O)C(=O)Nc1cnc2ccccc2c1`, the Remaining PrP-Sc level in data set [6] is 87.6%. Moreover, the Activity entry in [7] was “Toxic”.
As for `O=C(Nc1ccc(N2CCOCC2)cc1)C(=O)c1c[nH]c2ccccc12`, the values for the Activity entry in [8] and in [1] were “Dose-dependent effect” and 4.6%, respectively. Besides, in data set [2], the EC50 is 9 nM.
On to `COc1cc(/C=C/C(=O)CC(=O)/C=C/c2ccc(O)c(OC)c2)ccc1O` [CURCUMIN], for which the EC50 was 950 nM in [2] and 10 nM in data set [9].
With `CC(C)NC(=O)C(=O)c1c[nH]c2ccccc12`, the Remaining PrP-Sc level in data set [6] was 74.9%. In addition, the Activity result in [7] and in [10] was “Toxic” in each case.
`O=C(Nc1cnc2ccccc2c1)C(=O)c1c[nH]c2ccccc12`: the Activity in data set [1] came to 41.3%. The EC50 in [2] was 170 nM. Moreover, the result in data set [3] and in [4] was inactive.
In the case of `O=C(Nc1ccc(N2CCCCC2)cc1)C(=O)c1c[nH]c2ccccc12`, the Activity result in data set [8] was “Dose-dependent effect”; in data set [1], 6.5%. Also, the EC50 in [2] worked out at 72 nM.
Regarding `Cc1[nH]c2ccccc2c1C(=O)C(=O)NCc1ccco1`, the Remaining PrP-Sc level in data set [6] amounted to 83%. Besides, the Activity entry in [7] is recorded as “Toxic”.
For `COc1ccccc1NC(=O)C(=O)c1c[nH]c2ccccc12`, the Remaining PrP-Sc level in [5] turned out to be 140%. The Activity entry in data set [7] is given as “Toxic”.
Taken in the same sequence, the figures for `Cn1cc(C(=O)C(=O)Nc2cccc(Oc3ccccc3)c2)c2ccccc21` were 169% and “Toxic”.
As for `Cn1cc(C(=O)C(=O)Nc2cccc(C#N)c2)c2ccccc21`, the Remaining PrP-Sc level in data set [6] came out at 91.2%. For the same molecule, in data set [7], the Activity result was “Toxic”.
The like results for `Cc1[nH]c2ccccc2c1C(=O)C(=O)NC1CCCCC1` were, in that order, 102% and “Toxic”.
Taken in the same sequence, the figures for `Cn1cc(C(=O)C(=O)Nc2cnc3ccccc3c2)c2ccccc21` were 102% and “Toxic”.
On to `O=C(Nc1ccccc1)C(=O)c1c[nH]c2ccccc12`, for which, in data set [1], the Activity was determined as 19.5%. Further, in [2], the EC50 worked out at 320 nM. The result in [3] and in data set [4] was inactive.
Turning to `CN(C(=O)C(=O)c1c[nH]c2ccccc12)c1ccccc1`, the Activity in data set [11] stood at 127%.
For the molecule `O=C(Nc1ccc(F)nc1)C(=O)c1c[nH]c2ccccc12`, the Activity result in data set [8] is “Dose-dependent effect”; in data set [1], 52.3%. Besides, the EC50 in data set [2] turned out to be 1210 nM.
`COc1ccc(NC(=O)C(=O)c2c[nH]c3ccccc23)cc1`: the Activity in data set [1] was found to be 6.7%. In data set [2], the EC50 is 11 nM. The result in [3] and in data set [4] was inactive.
Consider `O=C(Nc1cccc(F)c1)C(=O)c1c[nH]c2ccccc12`, for which, in data set [1], the Activity amounted to 27.1%. The EC50 in [2] is 640 nM. In addition, the outcome in [3] and in data set [4] was inactive.
On to `CCN(CC)CCCC(C)Nc1c2ccc(Cl)cc2nc2ccc(OC)cc12` (configuration not stated) [QUINACRINE], for which the EC50 in data set [2] was 420 nM; in data set [12] it was 300 nM.
With `Cn1cc(C(=O)C(=O)N2CCCCC2)c2ccccc21`, in data set [5], the Remaining PrP-Sc level came out at 131%. For the same molecule, the Activity entry in data set [7] was “Toxic”.
